Test results: ChEMBL document CHEMBL1128301, “Cephalosporin derivatives of doxorubicin as prodrugs for activation by monoclonal antibody-beta-lactamase conjugates” (J Med Chem, 1995)
pIC50: −log10 of the molar value.

Experiments:
Assay type in all cases: functional, cell-based
[1] = system: H2981 cell line; assay: Concentration resulting in 50% incorporation of [3H]thymidine compared to untreated control cells on H2981 human lung adenocarcinoma cells in the presence of 10 ug/mL Enterobacter cloacae P99 beta-lactamase (ECIbL); conditions: H2981, 1 h
How it was run: (§1)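 H2981 cells in IMDM/10% FBS were seeded at 4000 or 8000 per well and left 18 h at 37 °C. Drug, ±EClbL, was given in RPMI/10% FBS over a concentration range for 1 h at 37 °C, then washed off and cells kept 18 h. [³H]thymidine (1 μCi/well) was pulsed 6 h (8000 cells) or 18 h (4000 cells).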

[2] = system: H2981 cell line; assay: Enterobacter cloacae P99 beta-lactamase (ECIbL) enzyme concentration required to achieve an IC50 value of compound on H2981 lung adenocarcinoma cells; conditions: Homo sapiens
How it was run: (§2)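 H2981 cells were plated at 4000 or 8000/well and allowed to adhere 18 h at 37 °C. Prodrug was held fixed at 1 μM while β-lactamase was titrated. After 1 h at 37 °C, cells were washed and incubated 18 h. A [³H]thymidine pulse (1 μCi/well) followed, 6 h or 18 h depending on seeding.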

[3] = system: H2981 cell line; assay: Concentration resulting in 50% incorporation of [3H]thymidine compared to untreated control cells on H2981 human lung adenocarcinoma cells in the presence of doxorubicin; conditions: H2981, 1 h; how it was run: as §1
[4] = system: H2981 cell line; assay: Bacillus cereus beta-lactamase (BCbL) enzyme concentration required to achieve an IC50 value of compound on H2981 lung adenocarcinoma cells; conditions: Homo sapiens; how it was run: as §2
[5] = system: H2981 cell line; assay: Concentration resulting in 50% incorporation of [3H]thymidine compared to untreated control cells on H2981 human lung adenocarcinoma cells in the absence of Enterobacter cloacae P99 beta-lactamase (ECIbL); conditions: H2981, 1 h; how it was run: as §1
[6] = system: H2981 cell line; assay: Escherichia coli TEM-1 beta-lactamase (ECbL) enzyme concentration required to achieve an IC50 value of compound on H2981 lung adenocarcinoma cells; conditions: Homo sapiens; how it was run: as §2
[7] = system: H2981 cell line; assay: Cytotoxicity on H2981 Human lung adenocarcinoma cells.; how it was run: as §1

pIC50 [1]	pIC50 [2]	pIC50 [3]	pIC50 [4]	pIC50 [5]	pIC50 [6]	Structure (SMILES)	pIC50 [7]
6.26	10.62	6.25	9.68	4.99	9.60	COc1cccc2c1C(=O)c1c(O)c3c(c(O)c1C2=O)C[C@@](O)(C(=O)CO)C[C@@H]3OC1CC(NC(=O)OCC2=C(C(=O)O)N3C(=O)[C@@H](NC(=O)Cc4cccs4)[C@H]3SC2)C(O)C(C)O1 (some centres not stated)	–
6.35	9.89	6.34	8.80	5.60	8.95	COc1cccc2c1C(=O)c1c(O)c3c(c(O)c1C2=O)C[C@@](O)(C(=O)CO)C[C@@H]3OC1CC(NC(=O)OCC2=C(C(=O)O)N3C(=O)[C@@H](NC(=O)CSC4OC(CO)C(O)C(O)C4O)[C@H]3SC2)C(O)C(C)O1 (some centres not stated)	–
6.12	10.92	6.26	9.60	5.13	9.17	COc1cccc2c1C(=O)c1c(O)c3c(c(O)c1C2=O)C[C@@](O)(C(=O)CO)C[C@@H]3OC1CC(NC(=O)OCC2=C(C(=O)O)N3C(=O)[C@@H](NC(=O)Cc4ccccc4)[C@H]3SC2)C(O)C(C)O1 (some centres not stated)	–
6.33	10.41	6.32	8.95	4.66	8.19	COc1cccc2c1C(=O)c1c(O)c3c(c(O)c1C2=O)C[C@@](O)(C(=O)CO)C[C@@H]3OC1CC(NC(=O)OCC2=C(C(=O)O)N3C(=O)[C@@H](NC(=O)CCCC(=O)O)[C@H]3SC2)C(O)C(C)O1 (some centres not stated)	–

More lines, now with the values behind:

Structure (SMILES)	pIC50 [1]	pIC50 [2]	pIC50 [3]	pIC50 [4]	pIC50 [5]	pIC50 [6]	pIC50 [7]
COc1cccc2c1C(=O)c1c(O)c3c(c(O)c1C2=O)C[C@@](O)(C(=O)CO)C[C@@H]3OC1CC(NC(=O)OCC2=C(C(=O)O)N3C(=O)[C@@H](N)[C@H]3SC2)C(O)C(C)O1 (some centres not stated)	6.37	8.01	6.34	7.60	5.09	6.73	–
COc1cccc2c1C(=O)c1c(O)c3c(c(O)c1C2=O)C[C@@](O)(C(=O)CO)C[C@@H]3OC1CC(NC(=O)OCC2=C(C(=O)O)N3C(=O)[C@@H](NC(=O)C(c4ccccc4)S(=O)(=O)O)[C@H]3SC2)C(O)C(C)O1 (some centres not stated)	6.33	8.25	6.25	9.41	4.83	7.64	–
COc1cccc2c1C(=O)c1c(O)c3c(c(O)c1C2=O)C[C@@](O)(C(=O)CO)C[C@@H]3O[C@H]1C[C@H](N)[C@H](O)[C@H](C)O1 [DOXORUBICIN]	–	–	–	–	–	–	6.30
